Measurements as given in ChEMBL document CHEMBL1268918, “1,3-Benzoxazole-4-carbonitrile as a novel antifungal scaffold of β-1,6-glucan synthesis inhibitors” (Bioorg Med Chem, 2010).
Converted amounts (≈) assume the structure as drawn. The source made the active and inactive calls. No cut-off for these calls is given here.

Tests used:
Saccharomyces cerevisiae = test: Antifungal activity against Saccharomyces cerevisiae YPH500 assessed as concentration required to 50% growth inhibition using alamar blue staining after 18 to 72 hrs by microdilution method; type: functional
Outline: (§1)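 Serial broth microdilution in RPMI 1640 with 0.165 M MOPS. Inoculum was 1×10³–1×10⁴ cells/mL and incubation ran 18–72 h, both set per strain by growth rate, at 30 °C. MIC-2 is the lowest drug concentration giving 50% growth inhibition versus a drug-free control.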

Candida albicans [1] = test: Antifungal activity against Candida albicans ATCC 24433 assessed as concentration required to 50% growth inhibition using alamar blue staining after 18 to 72 hrs by microdilution method; type: functional; outline: as §1
Nakaseomyces glabratus [2] = test: Antifungal activity against Candida glabrata ATCC 48435 assessed as concentration required to 50% growth inhibition using alamar blue staining after 18 to 72 hrs by microdilution method; type: functional; outline: as §1
Candida tropicalis [3] = test: Antifungal activity against Candida tropicalis IAM 4965 assessed as concentration required to 50% growth inhibition using alamar blue staining after 18 to 72 hrs by microdilution method; type: functional; outline: as §1
Pichia kudriavzevii [4] = test: Antifungal activity against Candida krusei ATCC 44507 assessed as concentration required to 50% growth inhibition using alamar blue staining after 18 to 72 hrs by microdilution method; type: functional; outline: as §1
[5] = Octanol-phosphate buffer partition coefficient, log D of the compound at pH 7.4; type: physicochemical
Outline: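 Compound was shaken 30 min in equal volumes of n-octanol and phosphate-buffered saline at pH 7.4, then centrifuged at 3000 rpm for 10 min. Each layer was assayed by LC/MS, and log D was taken from the partition ratio.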

[6] = Solubility in water at pH 6.8; type: physicochemical
[7] = Metabolic stability in human liver microsomes at 1 uM after 30 mins; type: ADME, Microsome; details: read-out: Stability
Outline: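 Compound was preincubated with human liver microsomes (0.5 mg/mL protein) in sodium phosphate buffer pH 7.4 for 20 min at 37 °C. NADPH started the reaction, and MeOH stopped it after 30 min. Samples were centrifuged at 4 °C, and parent loss was quantified by LC/MS/MS.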

Candida albicans [8] = test: Antifungal activity against FLCZ-susceptible Candida albicans ATCC 90028 assessed as concentration required to 80% growth inhibition using alamar blue staining after 18 to 72 hrs by microdilution method; type: functional
Outline: (§2)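 Serial broth microdilution in YPD medium (1% yeast extract, 2% peptone, […]). Starting cell density (1 × 10³–1 × 10⁴ cells/mL) and incubation time (18–72 h) were set per strain by growth speed. MIC-1 is the lowest drug concentration giving 80% growth inhibition relative to the drug-free control.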

Candida albicans [9] = test: Antifungal activity against FLCZ-resistant Candida albicans ATCC MYA-573 assessed as concentration required to 80% growth inhibition using alamar blue staining after 18 to 72 hrs by microdilution method; type: functional; outline: as §2
Nakaseomyces glabratus [10] = test: Antifungal activity against Candida glabrata ATCC 48435 assessed as concentration required to 80% growth inhibition using alamar blue staining after 18 to 72 hrs by microdilution method; type: functional
Outline: (§3)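 Serial dilution in YPD medium (1% yeast extract, 2% peptone, […]), incubated at 37 °C. Inoculum was 1×10³–1×10⁴ cells/mL and incubation 18–72 h, both chosen per strain. MIC-1 is the lowest concentration giving 80% inhibition relative to a drug-free control.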

Candida tropicalis [11] = test: Antifungal activity against Candida tropicalis ATCC 44508 assessed as concentration required to 80% growth inhibition using alamar blue staining after 18 to 72 hrs by microdilution method; type: functional; outline: as §3
Pichia kudriavzevii [12] = test: Antifungal activity against Candida krusei ATCC 44507 assessed as concentration required to 80% growth inhibition using alamar blue staining after 18 to 72 hrs by microdilution method; type: functional; outline: as §3
Candida albicans [13] = test: Antifungal activity against FLCZ-susceptible Candida albicans ATCC 90028 assessed as reduction of beta-1,6-glucan level after 3 hrs by [14C]-glucose incorporation assay; type: functional, organism-based
Outline: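 Exponentially growing cells suspended in RPMI 1640 to absorbance ~0.7 at 595 nm; drug and [14C]-glucose added, incubated 30 °C with occasional shaking. After 3 h, cells heated in 3% NaOH at 80 °C for 1 h; mannan taken from supernatant by Fehling's reaction; insoluble residue digested with Zymolyase 100T overnight; radioactivity per fraction measured. Tested 0.016–4 µg/mL.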

Candida albicans [14] = test: Antifungal activity against FLCZ-susceptible Candida albicans ATCC 90028 assessed as reduction of beta-1,3-glucan level up to 4 ug/ml after 3 hrs by [14C]-glucose incorporation assay; type: functional, organism-based
Outline: (§4)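 Exponentially growing cells were suspended in RPMI 1640 to about 0.7 A595, then drug (0–4 µg/mL) and [14C]-glucose were added. Incubation was 3 h at 30 °C with occasional shaking. Cells were heated in 3% NaOH at 80 °C for 1 h. Mannan was taken from the supernatant by Fehling's reaction, and the insoluble residue was digested overnight with Zymolyase 100T. β-1,3-glucan counts were obtained as glucan minus β-1,6-glucan.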

Candida albicans [15] = test: Antifungal activity against FLCZ-susceptible Candida albicans ATCC 90028 assessed as reduction of chitin level up to 4 ug/ml after 3 hrs by [14C]-glucose incorporation assay; type: functional, organism-based; outline: as §4
Candida albicans [16] = test: Antifungal activity against FLCZ-susceptible Candida albicans ATCC 90028 assessed as reduction of mannan level up to 4 ug/ml after 3 hrs by [14C]-glucose incorporation assay; type: functional, organism-based; outline: as §4

Structure (SMILES)	MIC (Saccharomyces cerevisiae) [µg/mL]	MIC (Candida albicans [1]) [µg/mL]	MIC (Nakaseomyces glabratus [2]) [µg/mL]	MIC (Candida tropicalis [3]) [µg/mL]	MIC (Pichia kudriavzevii [4]) [µg/mL]	logD [5]	solubility [6] [µg/mL]	remaining at 0.5 h, 1 µM [7] [%]	MIC (Candida albicans [8]) [µg/mL]	MIC (Candida albicans [9]) [µg/mL]	MIC (Nakaseomyces glabratus [10]) [µg/mL]	MIC (Candida tropicalis [11]; read-out: MIC) [µg/mL]	MIC (Pichia kudriavzevii [12]) [µg/mL]	MIC (Candida tropicalis [11]) [µg/mL]	Activity (Candida albicans [13])	Activity (Candida albicans [14])	Activity (Candida albicans [15])	Activity (Candida albicans [16])
Cc1c(C#N)c2c(c(N3CC[C@H](N(C)C)C3)c1-c1ccccc1)OCC(C(C)(C)C)=N2	8 (≈ 19.2 µM)	> 16	8 (≈ 19.2 µM)	16 (≈ 38.4 µM)	> 16	4.4	56 (≈ 134 µM)	–	–	–	–	–	–	–	–	–	–	–
CN(C)[C@H]1CCN(c2c(-c3ccccc3)cc(C#N)c3oc(C(C)(C)C)cc23)C1	2 (≈ 5.16 µM)	> 4	> 4	4 (≈ 10.3 µM)	> 4	5.4	< 2	20	–	–	–	–	–	–	–	–	–	–
OC(Cn1cncn1)(Cn1cncn1)c1ccc(F)cc1F [FLUCONAZOLE]	4 (≈ 13.1 µM)	0.25 (≈ 0.816 µM)	2 (≈ 6.53 µM)	0.25 (≈ 0.816 µM)	16 (≈ 52.2 µM)	–	> 2000	–	0.25 (≈ 0.816 µM)	> 128	16 (≈ 52.2 µM)	0.5 (≈ 1.63 µM)	32 (≈ 104 µM)	–	–	–	–	–
Cc1c(-c2ccccc2)c(N2CC[C@H](N(C)C)C2)c2oc(C3CCC3)nc2c1C#N	–	–	–	–	–	4.5	7 (≈ 17.5 µM)	–	0.063 (≈ 0.157 µM)	0.125 (≈ 0.312 µM)	–	–	0.5 (≈ 1.25 µM)	< 0.016	–	–	–	–
Cc1c(-c2ccccc2)c(N2CC[C@H](N(C)C)C2)c2[nH]c(C(C)(C)C)nc2c1C#N	0.5 (≈ 1.25 µM)	4 (≈ 9.96 µM)	0.5 (≈ 1.25 µM)	2 (≈ 4.98 µM)	> 16	4.7	8 (≈ 19.9 µM)	21	–	–	–	–	–	–	–	–	–	–
Cc1c(-c2ccccc2)c(N2CC[C@H](N(C)C)C2)c2oc(C(C)(C)C)nc2c1C#N.Cl	≤ 0.016	4	≤ 0.016	0.063	4	4.6	5	6	0.063	0.125	0.063	0.032	2	–	–	–	–	–
CN[C@H]1CCN(c2c(-c3ccccc3)c(C)c(C#N)c3nc(C(C)(C)C)oc23)C1.Cl	0.125	16	0.125	0.25	> 16	3.4	120	54	0.25	0.25	0.125	0.063	> 4	–	Dose-dependent effect	inactive	inactive	inactive
CN(C)[C@H]1CCN(c2c(-c3ccccc3)cc(C#N)c3nc(C(C)(C)C)oc23)C1	0.25 (≈ 0.643 µM)	16 (≈ 41.2 µM)	0.25 (≈ 0.643 µM)	0.5 (≈ 1.29 µM)	16 (≈ 41.2 µM)	3.8	16 (≈ 41.2 µM)	8	–	–	–	–	–	–	–	–	–	–
Cc1c(-c2ccccc2)c(N2CC[C@H](N(C)C)C2)n2c(nc3ccccc32)c1C#N	0.004 (≈ 0.0101 µM)	> 4	0.063 (≈ 0.159 µM)	0.25 (≈ 0.632 µM)	0.125 (≈ 0.316 µM)	–	5 (≈ 12.6 µM)	–	–	–	–	–	–	–	–	–	–	–
